# Measured values: ChEMBL document CHEMBL1128190, “Inhibition of E-selectin-, ICAM-1-, and VCAM-1-mediated cell adhesion by benzo[b]thiophene-, benzofuran-, indole-, and naphthalene-2-carboxamides: identification of PD 144795 as an antiinflammatory agent” (J Med Chem, 1995)
# How the values were obtained:
# [1] = cell adhesion assay; measuring the inhibitory concentration against Human umbilical vein endothelial cell (HUVEC) activation, using Na51CrO4 as radioligand at 100 uM; assay type: functional; details: in the assay text read “calcein-AM” for “Na51CrO4”
# [2] = The compound was tested for inhibitory activity against vascular cell adhesion molecule (VCAM)-1 mediated cell adhesion in Human aortic endothelial cell culture, by using HAEC surface expression assay at 50 uM; assay type: functional
# Method in brief: (§1)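 Human aortic endothelial cells at confluence were incubated with TNF-α (250 U/mL) and compound (0.005% DMSO final) for 18 h, then formalin-fixed. Cells were probed with anti-VCAM-1 mAb (2 h, 37 °C), then biotin anti-mouse IgG+IgM F(ab)₂ (1 h), then [¹²⁵I]streptavidin (15 min, 4 °C). NaOH digests were counted.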
# [3] = The compound was tested for inhibitory activity against intercellular adhesion molecule (ICAM)-1 mediated cell adhesion in Human umbilical endothelial cell culture, by using HUVEC surface expression assay.; assay type: functional, cell-based
# Method in brief: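 HUVECs were pretreated with compound for 30 min, then stimulated with TNF-α (140 U/mL final) for 4 h at 37 °C. Unstimulated background was subtracted and results given as % inhibition versus vehicle. IC50 came from linear regression; average of two triplicate assays.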
# [4] = The compound was tested for inhibitory activity against intercellular adhesion molecule (ICAM)-1 mediated cell adhesion in Human aortic endothelial cell culture, by using HAEC surface expression assay at 50 uM; assay type: functional
# Method in brief: (§2)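 Confluent human aortic endothelial cells were incubated with TNF-α (250 U/mL) and compound (0.005% DMSO final) for 18 h. Cells were formalin-fixed and probed with anti-ICAM-1 mAb (2 h, 37 °C), then peroxidase anti-mouse IgG (1 h) and colour reagent (15 min). Read-out was OD414.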
# [5] = The compound was tested for cell adhesion by measuring the inhibitory concentration against Human umbilical vein endothelial cell (HUVEC) activation, using Na51CrO4 as radioligand.; assay type: functional, cell-based
# [6] = The compound was tested for inhibitory activity against E-Selectin mediated cell adhesion in Human umbilical endothelial cell culture, by using HUVEC surface expression assay.; assay type: functional, cell-based
# Method in brief: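 Confluent HUVECs were given compound 30 min before TNF-α (140 U/mL final), then incubated 4 h at 37 °C. Unstimulated background was subtracted and results given as % inhibition versus vehicle. IC50 came from linear regression; average of two assays, each in triplicate.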
# [7] = The compound was tested for cell adhesion by measuring the inhibitory concentration against Human umbilical vein endothelial cell (HUVEC) activation, using Na51CrO4 as radioligand at 100 micro M; assay type: functional
# Method in brief: (§3)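 Confluent second-passage HUVEC monolayers were stimulated with TNF-α (200 U/mL) for 4 h with or without compound at 100 μM, then washed. Fresh human neutrophils labelled with Na⁵¹CrO₄ (5 × 10⁵) were added for 30 min at 37 °C. Non-adherent cells were aspirated and adherent cells lysed in NH₄OH; lysates were γ-counted. Results are % inhibition of TNF-stimulated adherence, triplicate. IC50 came from linear regression at 33.3–1.0 μM.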
# [8] = Cell adhesion measured using the inhibitory concentration against Human umbilical vein endothelial cell (HUVEC) activation, with Na51CrO4 as radioligand at 100 uM; assay type: functional; method in brief: as §3
# [9] = The compound was tested for cell adhesion by measuring the inhibitory concentration against Human umbilical vein endothelial cell (HUVEC) activation, using calcein-AM as radioligand at 100 uM; assay type: functional
# [10] = The compound was tested for cell adhesion by measuring the inhibitory concentration against Human umbilical vein endothelial cell (HUVEC) activation, using Na51CrO4 as radioligand at 100 uM; assay type: functional; method in brief: as §3
# [11] = The compound was tested for cell adhesion by measuring the inhibitory concentration against Human umbilical vein endothelial cell (HUVEC) activation, using calcein-AM as radioligand at 33 uM; assay type: functional
# [12] = The compound was tested for cell adhesion by measuring the inhibitory concentration against Human umbilical vein endothelial cell (HUVEC) activation, using Na51CrO4 as radioligand at 50 uM; assay type: functional
# [13] = The compound was tested for inhibitory activity against vascular cell adhesion molecule (VCAM)-1 mediated cell adhesion in Human aortic endothelial cell culture, by using HAEC surface expression assay.; assay type: functional, cell-based; method in brief: as §1
# [14] = The compound was tested for inhibitory activity against intercellular adhesion molecule (ICAM)-1 mediated cell adhesion in Human aortic endothelial cell culture, by using HAEC surface expression assay.; assay type: functional, cell-based; method in brief: as §2
# Rattus norvegicus = test: Inhibitory activity against Mycobacterium-induced foot-pad edema(MFE); assay type: functional
# [15] = The compound was tested for inhibitory activity against vascular cell adhesion molecule (VCAM)-1 mediated cell adhesion in Human aortic endothelial cell culture, by using HAEC surface expression assay at 50 micro M
# [16] = The compound was tested for inhibitory activity against intercellular adhesion molecule (ICAM)-1 mediated cell adhesion in Human aortic endothelial cell culture, by using HAEC surface expression assay at 50 micro M
# [17] = The compound was tested for cell adhesion by measuring the inhibitory concentration against Human umbilical vein endothelial cell (HUVEC) activation, using calcein-AM radioligand at 100 uM; assay type: functional
# [18] = Inhibitory activity against Human umbilical vein endothelial cell (HUVEC) activation, using Na51CrO4 as radioligand at 100 uM.; assay type: functional; method in brief: as §3
# [19] = Inhibitory activity against E-Selectin mediated cell adhesion in Human umbilical endothelial cell culture, by using HUVEC surface expression assay.; assay type: functional, cell-based
# Method in brief: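 Confluent HUVECs were given compound 30 min before TNF-α (140 U/mL final), then incubated 4 h at 37 °C. Cells were formalin-fixed and surface E-selectin detected by cell ELISA (mouse anti-E-selectin 0.5 μg/mL, peroxidase anti-mouse IgG), with absorbance at 414 nm. Unstimulated background was subtracted and results given as % inhibition versus vehicle. IC50 came from linear regression; average of two assays, each in triplicate.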
# [20] = Inhibitory activity against intercellular adhesion molecule (ICAM)-1 mediated cell adhesion in Human umbilical endothelial cell culture, by using HUVEC surface expression assay.; assay type: functional, cell-based
# Method in brief: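 HUVECs were pretreated with compound for 30 min, then stimulated with TNF-α (140 U/mL final) for 4 h at 37 °C. After formalin fixation, surface ICAM-1 was measured by cell ELISA (mouse anti-ICAM-1 0.5 μg/mL, peroxidase anti-mouse IgG), with absorbance at 414 nm. Unstimulated background was subtracted and results given as % inhibition versus vehicle. IC50 came from linear regression; average of two triplicate assays.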
smiles,measurement,setting,value
COc1ccc2c(c1)c(OC)c(C(N)=O)[s+]2[O-] (stereo not drawn),inhibition at 100 µM,[1],40%
COc1ccc2[nH]c(C(N)=O)c(OC(C)C)c2c1,inhibition at 50 µM,[2],83%
same,IC50,[3],2.5 µM
same,inhibition at 50 µM,[4],89%
same,IC50,[5],8 µM
same,IC50,[6],7.9 µM
CCNC(=O)c1sc2ccc(OC)cc2c1OC(C)C,Inhibition,[7],64%
CC(C)Oc1c(C(N)=O)ccc2ccccc12,inhibition at 100 µM,[8],< 4%
COc1ccc2sc(C(N)=O)c(OCc3ccccc3)c2c1,inhibition at 100 µM,[8],57%
COc1ccc2c(c1)c(OC(C)C)c(C(N)=O)n2C,inhibition at 50 µM,[2],84%
same,IC50,[3],3.7 µM
same,inhibition at 50 µM,[4],92%
same,IC50,[5],10 µM
same,IC50,[6],9.2 µM
CC(C)Oc1c(C(N)=O)sc2ccc(Cl)cc12,inhibition at 100 µM,[8],72%
CC(C)Oc1c(C(N)=O)oc2ccccc12,inhibition at 100 µM,[8],20%
COc1ccc2sc(C(N)=O)c(SC(C)C)c2c1,IC50,[5],12 µM
COc1ccc2oc(C(N)=O)c(OC(C)C)c2c1,IC50,[3],5 µM
same,IC50,[5],14 µM
same,IC50,[6],7.9 µM
COc1ccc2sc(C(=O)Nc3ccccc3)c(OC(C)C)c2c1,inhibition at 100 µM,[8],12%
CC(C)Oc1c(C(N)=O)sc2ccc([N+](=O)[O-])cc12,inhibition at 100 µM,[8],40%
CC(C)Oc1c(C(N)=O)sc2ccc(OCc3ccccc3)cc12,inhibition at 100 µM,[8],< 4%
COc1ccc2sc(C(=O)NCC(=O)O)c(OC(C)C)c2c1,inhibition at 100 µM,[8],< 4%
COc1ccc2c(c1)c(OC(C)C)c(C(=O)Nc1ccccc1)[s+]2[O-] (stereo not drawn),inhibition at 100 µM,[9],< 4%
CC(C)Oc1c(C(N)=O)[s+]([O-])c2ccccc12 (stereo not drawn),inhibition at 100 µM,[1],< 4%
CNC(=O)c1c(OC(C)C)c2cc(OC)ccc2[s+]1[O-] (stereo not drawn),inhibition at 100 µM,[10],43%
CNC(=O)c1sc2ccc(OC)cc2c1SC(C)C,inhibition at 33 µM,[11],61%
COc1ccc2sc(C(N)=O)c(SCCN)c2c1,inhibition at 33 µM,[11],0%
CC(C)OC1=C(C(N)=O)S(=O)(=O)c2ccc(O)cc21,inhibition at 50 µM,[12],< 4%
COc1ccc2c(c1)c(OC(C)C)c(C(N)=O)[s+]2[O-] (stereo not drawn),IC50,[13],4 µM
same,IC50,[3],4 µM
same,IC50,[14],10 µM
same,IC50,[5],8.7 µM
same,IC50,[6],6.6 µM
same,ID40,Rattus norvegicus,10.9 mg/kg
CC(C)Oc1c(C(N)=O)sc2ccc(N)cc12,inhibition at 100 µM,[8],49%
COc1ccc2ccc(C(=O)Nc3ccccc3)c(OC(C)C)c2c1,inhibition at 100 µM,[8],< 4%
COc1ccc2oc(C(=O)Nc3ccccc3)c(OC(C)C)c2c1,inhibition at 100 µM,[8],< 4%
CC(C)Oc1c(C(N)=O)sc2ccccc12,inhibition at 100 µM,[8],60%
COCn1c(C(N)=O)c(OC(C)C)c2cc(OC)ccc21,IC50,[5],34 µM
CCNC(=O)c1oc2ccc(OC)cc2c1OC(C)C,inhibition at 100 µM,[9],< 4%
COc1ccc2sc(C(N)=O)c(SCC(=O)O)c2c1,inhibition at 33 µM,[11],7%
CC(C)Oc1c(C(N)=O)sc2ccc(O)cc12,IC50,[3],3.5 µM
same,inhibition at 50 µM,[4],91%
same,IC50,[5],6.4 µM
same,IC50,[6],3.3 µM
CNC(=O)c1sc2ccc(OC)cc2c1OC(C)C,IC50,[3],6.6 µM
same,IC50,[5],15 µM
same,IC50,[6],1.4 µM
same,Inhibition,[15],83%
same,Inhibition,[16],85%
COc1ccc2ccc(C(N)=O)c(OC(C)C)c2c1,inhibition at 50 µM,[2],81%
same,IC50,[3],5.2 µM
same,inhibition at 50 µM,[4],86%
same,IC50,[5],11 µM
same,IC50,[6],8.6 µM
COc1ccc2sc(C(=O)NCCCCC(=O)O)c(OC(C)C)c2c1,inhibition at 100 µM,[8],9%
COc1ccc2sc(C(=O)NCc3ccccc3)c(OC(C)C)c2c1,inhibition at 100 µM,[17],35%
COc1ccc2sc(C(=O)Nc3ccc(C(=O)O)cc3)c(OC(C)C)c2c1,IC50,[5],50 µM
COc1ccc2sc(C(N)=O)c(SCCCCC(=O)O)c2c1,inhibition at 100 µM,[9],37%
COc1ccc2sc(C(N)=O)c(SC)c2c1,inhibition at 100 µM,[8],81%
CC(C)Sc1c(C(N)=O)sc2ccc(OCc3ccccc3)cc12,inhibition at 33 µM,[11],24%
COc1ccc2c(c1)c(OC(C)C)c(C(=O)NC(C)C)[s+]2[O-] (stereo not drawn),inhibition at 100 µM,[10],8%
CC(C)Oc1c(C(N)=O)oc2ccc(Cl)cc12,inhibition at 100 µM,[8],52%
COc1ccc2sc(C(=O)NC(C)C)c(SC(C)C)c2c1,inhibition at 33 µM,[11],22%
COc1ccc2c(c1)c(Oc1ccccc1)c(C(N)=O)[s+]2[O-] (stereo not drawn),inhibition at 100 µM,[18],15%
COc1ccc2sc(C(N)=O)c(Oc3ccccc3)c2c1,inhibition at 100 µM,[8],59%
CC(C)Oc1c(C(N)=O)[s+]([O-])c2ccc(O)cc12 (stereo not drawn),IC50,[19],5 µM
same,IC50,[20],2.7 µM
COc1ccc2c(OC(C)C)c(C(N)=O)sc2c1,inhibition at 100 µM,[8],24%
CC(C)Sc1c(C(N)=O)sc2ccccc12,inhibition at 100 µM,[8],34%
COc1ccc2sc(C(N)=O)c(Sc3ccccc3)c2c1,inhibition at 100 µM,[8],48%
COc1ccc2sc(C(N)=O)c(OC)c2c1,inhibition at 100 µM,[8],60%
Cc1ccc2sc(C(N)=O)c(OC(C)C)c2c1,inhibition at 100 µM,[8],61%
CCNC(=O)c1c(OC(C)C)c2cc(OC)ccc2[s+]1[O-] (stereo not drawn),inhibition at 100 µM,[10],36%
COc1ccc2sc(C(=O)Nc3ccccc3C(=O)O)c(OC(C)C)c2c1,inhibition at 100 µM,[8],35%
CCNC(=O)c1ccc2ccc(OC)cc2c1OC(C)C,inhibition at 100 µM,[8],73%
COc1cccc2c(OC(C)C)c(C(N)=O)sc12,inhibition at 50 µM,[2],< 4%
same,inhibition at 50 µM,[4],21%
same,inhibition at 50 µM,[12],35%
COc1ccc2sc(C(=O)Nc3cccc(C(=O)O)c3)c(OC(C)C)c2c1,inhibition at 100 µM,[8],28%
COc1ccc2c(c1)c(OC(C)C)c(C(=O)NCc1ccccc1)[s+]2[O-] (stereo not drawn),inhibition at 100 µM,[8],15%
